Tested on: PPC-1 cells, TRAIL potentiation, ATPlite luminescence, 24 h
Assay: TRAIL killing potentiation in PPC-1 cells, confirmation, cell-based, ATPlite luminescence (AID 1624)
Details: stronger effect = higher value
In short: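 Schedule: 4 h compound pretreatment, then 24 h TRAIL exposure, 37 °C. System: PPC-1 human cancer cell line. Detection: ATP-based luminescence (ATPlite). Also added: TRAIL added after compound pretreatment. Dosing: compound at 1.25 to 5 µM final concentration.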

[1] = compound alone cytotoxicity, at 5 µM
[2] = compound plus TRAIL, at 1.25 µM

Structure (SMILES)	cytotoxicity with TRAIL (at 5 µM) [%]	cytotoxicity without TRAIL [1] [%]	cytotoxicity without TRAIL (compound alone, at 1.25 µM) [%]	cytotoxicity without TRAIL (compound alone, at 2.5 µM) [%]	cytotoxicity with TRAIL [2] [%]	cytotoxicity with TRAIL (compound plus TRAIL, at 2.5 µM) [%]
CSc1nc(-c2ccccc2)nc(C(Cl)Cl)n1	100	56	52	56	83	96
CCSc1nc(-c2ccccc2)nc(C(Cl)Cl)n1	96	41	18	26	43	61
CSc1nc(-c2ccc(C)cc2)nc(C(Cl)Cl)n1	100	45	49	48	94	100
